# Experimental data of several laboratories.
# Protocols differ between the studies behind these lines.
# Observed: cell growth or viability
Structure (SMILES),cell line,test,setting,endpoint,value
NS(=O)(=O)OC[C@H]1C[C@@H](Nc2ccnc3cc(-c4cccc(SC(F)(F)F)c4)nn23)[C@H](O)[C@@H]1O,HEK-293T,ATP luminescence,24 h,EC50,296 nM
NS(=O)(=O)c1ccc(-c2ccc(Nc3ccncc3)cc2)cc1,HEK-293T,MTT,100 µM,viability,69%
Cc1ccc(N(C)c2ccc(NC(=O)CN(C)c3ccccc3N3CCCC3=O)cc2)nc1,HepG2,ATP luminescence,48 h,CC50,> 40 µM
NS(=O)(=O)c1ccc(-c2ccc(Nc3ccc(Cl)cc3)cc2)cc1,HEK-293T,MTT,100 µM,viability,76%
c1cnc2c(c1)ccc1cccnc12,HEK-293T,MTT,"12.5 µg/mL, 24 h",viability,> 80%
O=c1c2c([nH]c3cc(Oc4ccc(OC(F)(F)F)cc4)ccc13)CCCC2,HepG2,MTT,48 h,IC50,> 50 µM
CCN(c1ccc(C)cc1)c1ccc(NC(=O)CN(C)c2ccccc2N2CCCC2=O)cn1,HepG2,ATP luminescence,48 h,CC50,> 40 µM
OCc1ccc(-c2nn(Cc3ccccc3)c3ccccc23)o1,HepG2,ATP luminescence,,IC50,7.14 µM
